Consider one compound from ChEMBL document CHEMBL4351018, “Novel phenanthridin-6(5H)-one derivatives as potent and selective BET bromodomain inhibitors: Rational design, synthesis and biological evaluation” (Eur J Med Chem, 2019).

Data set [1] has as its system A549. Kind of data set: Induction of cell cycle arrest in human A549 cells assessed as accumulation at […] phase at 0.3 uM incubated for 48 hrs by BrdU/PI staining based flow cytometric analysis. The class given is functional. Summed up: (§1)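 Subconfluent A549 cells exposed 48 h to 0.3–5.0 μM with DMSO vehicle control. Pulse-labelled with 10 μM BrdU for 30 min at 37 °C before harvest. Fixed in 70% ethanol, denatured in 2 M HCl, neutralised, then stained with fluorescein anti-BrdU antibody and propidium iodide. Analysed by flow cytometry with 488 nm excitation.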

The subject of data set [2] is A549. In words: Induction of apoptosis in human A549 cells assessed as viable cells at 3.0 uM incubated for 48 hrs by annexin V-FITC/PI double staining based flow cytometric analysis (reference value: 98.2%). It is filed as functional. Particulars: A549, 48 h, read-out: Activity.
The nature of data set [3]: MRT (0 to t) in Sprague-Dawley rat at 10 mg/kg, po measured for 0.083 to 24 hrs by LC-MS/MS analysis. Particulars: in vivo. It is filed as ADME, organism-based.
Data set [4] in a line: AUC (0 to t) in Sprague-Dawley rat at 2.5 mg/kg, iv measured for 0.083 to 24 hrs by LC-MS/MS/MS analysis. The class given is ADME, organism-based. Details: time upper 24 hr, dose 2.5 mg/kg, time lower 0.083 hr, route intravenous. The conditions noted are these: in vivo.
The target in another data set is T1, Peregrin (Homo sapiens) (UniProt P55201).
T1 sequence (whole entry): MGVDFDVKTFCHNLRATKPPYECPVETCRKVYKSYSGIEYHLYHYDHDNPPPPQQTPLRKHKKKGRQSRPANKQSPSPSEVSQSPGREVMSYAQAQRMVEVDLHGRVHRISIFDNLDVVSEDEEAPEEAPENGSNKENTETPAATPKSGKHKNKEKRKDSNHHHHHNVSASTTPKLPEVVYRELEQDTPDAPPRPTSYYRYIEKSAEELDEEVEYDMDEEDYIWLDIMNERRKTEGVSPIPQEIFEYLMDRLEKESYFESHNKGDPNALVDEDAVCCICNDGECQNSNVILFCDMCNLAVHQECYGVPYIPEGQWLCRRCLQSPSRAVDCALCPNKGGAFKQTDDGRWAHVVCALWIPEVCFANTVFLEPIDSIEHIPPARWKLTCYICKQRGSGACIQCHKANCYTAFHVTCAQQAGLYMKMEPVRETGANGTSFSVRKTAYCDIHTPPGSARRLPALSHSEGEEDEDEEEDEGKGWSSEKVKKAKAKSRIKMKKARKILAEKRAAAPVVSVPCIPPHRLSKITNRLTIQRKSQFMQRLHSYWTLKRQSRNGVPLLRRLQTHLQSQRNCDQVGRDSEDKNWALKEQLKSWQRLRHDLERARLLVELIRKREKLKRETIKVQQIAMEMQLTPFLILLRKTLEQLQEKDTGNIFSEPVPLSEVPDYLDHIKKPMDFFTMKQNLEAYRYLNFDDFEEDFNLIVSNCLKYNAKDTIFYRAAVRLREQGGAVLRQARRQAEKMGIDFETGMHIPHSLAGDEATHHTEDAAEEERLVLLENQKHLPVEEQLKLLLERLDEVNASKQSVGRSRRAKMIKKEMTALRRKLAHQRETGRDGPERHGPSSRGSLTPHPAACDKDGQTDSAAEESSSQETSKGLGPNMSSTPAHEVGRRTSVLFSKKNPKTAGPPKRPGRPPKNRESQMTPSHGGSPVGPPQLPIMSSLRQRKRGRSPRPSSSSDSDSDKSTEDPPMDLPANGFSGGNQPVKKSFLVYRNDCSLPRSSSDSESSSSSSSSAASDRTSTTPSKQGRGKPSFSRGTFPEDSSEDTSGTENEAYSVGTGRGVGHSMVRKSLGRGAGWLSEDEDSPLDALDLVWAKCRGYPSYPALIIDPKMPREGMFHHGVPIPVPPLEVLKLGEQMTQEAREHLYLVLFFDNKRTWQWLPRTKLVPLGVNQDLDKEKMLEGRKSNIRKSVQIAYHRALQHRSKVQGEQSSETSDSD
In words: Binding affinity to BRPF1B (unknown origin) at 20 uM by Alpha screen assay relative to control.

Data set [5] concerns A549. Kind of data set: Antiproliferative activity against human A549 cells incubated for 48 hrs by MTT assay. It is filed as functional, cell-based. Particulars: A549, 48 h. In short, it runs like this: (§2)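 Cells kept in DMEM or RPMI 1640 with 10% FBS at 37 °C, 5% CO2. MTT added for 4 h at 37 °C, formazan dissolved in DMSO, OD read at 570 nm. Survival % taken relative to blank and control wells. Triplicate runs; IC50 from curve fit.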

The nature of data set [6]: AUC (0 to t) in Sprague-Dawley rat at 10 mg/kg, po measured for 0.083 to 24 hrs by LC-MS/MS analysis. The class given is ADME, organism-based. Details: time 0.083-24 hr, dose 10 mg/kg, route oral. Particulars: in vivo.
For data set [7], the target named is Bromodomain-containing protein 4 (Homo sapiens, UniProt O60885). Kind of data set: Binding affinity to recombinant human His-tagged BRD4 bromodomain 1 expressed in […] insect cells using biotinylated H4(1 to 21)K5/8/12/16Ac peptide as substrate at 20 uM preincubated for 30 mins followed by substrate addition and measured after 30 mins by Alpha screen assay relative to control.

Data set [8] in a line: Cmax in Sprague-Dawley rat at 10 mg/kg, po measured for 0.083 to 24 hrs by LC-MS/MS analysis. The conditions noted are these: in vivo. The class given is ADME, organism-based. More on the design: dose 10 mg/kg, route oral.
Data set [9] addresses Bromodomain-containing protein 2 (Homo sapiens) (UniProt P25440). In words: Binding affinity to BRD2 bromodomain 1 (unknown origin) at 20 uM by Alpha screen assay relative to control.
The test system of data set [10] is A549. Kind of data set: Induction of cell cycle arrest in human A549 cells assessed as accumulation at […] phase at 3.0 uM incubated for 48 hrs by BrdU/PI staining based flow cytometric analysis. It is filed as functional. Summed up:
as §1

The nature of data set [11]: Oral bioavailability in Sprague-Dawley rat at 10 mg/kg measured for 0.083 to 24 hrs by LC-MS/MS analysis. It is filed as ADME, organism-based. The conditions noted are these: in vivo.
In data set [12] the test system is A549. In words: Induction of apoptosis in human A549 cells assessed as early apoptotic cells at 1.0 uM incubated for 48 hrs by annexin V-FITC/PI double staining based flow cytometric analysis (reference value: 1.76%). The class given is functional.
For data set [13], the system named is A549. Kind of data set: Induction of apoptosis in human A549 cells incubated for 48 hrs by annexin V-FITC/PI double staining based flow cytometric analysis. It is filed as functional, cell-based.
A short description of data set [14]: Volume of distribution at steady state in Sprague-Dawley rat at 2.5 mg/kg, iv measured for 0.083 to 24 hrs by LC-MS/MS analysis. It is filed as ADME, organism-based. The conditions noted are these: in vivo, read-out: Vdss.
Data set [15] concerns A549. Kind of data set: Induction of apoptosis in human A549 cells assessed as viable cells at 0.3 uM incubated for 48 hrs by annexin V-FITC/PI double staining based flow cytometric analysis (reference value: 98.2%). The class given is functional. The conditions noted are these: A549, 48 h, read-out: Activity.
For data set [16], the system named is A549. In words: Induction of cell cycle arrest in human A549 cells assessed as increase in accumulation at G1 phase incubated for 48 hrs by BrdU/PI staining based flow cytometric analysis. It is filed as functional. In short, it runs like this:
as §1

Data set [17] has as its system A549. In words: Induction of apoptosis in human A549 cells assessed as necrotic cells at 0.3 uM incubated for 48 hrs by annexin V-FITC/PI double staining based flow cytometric analysis (reference value: 0%). The class given is functional.
For the next data set, the system named is HepG2. In words: Antiproliferative activity against human HepG2 cells incubated for 48 hrs by MTT assay. The class given is functional, cell-based. The conditions noted are these: HepG2, 48 h. In short, it runs like this:
as §2

Structures are written as SMILES.

Chain of Bromodomain-containing protein 2 (Homo sapiens) (P25440 whole entry, looked up): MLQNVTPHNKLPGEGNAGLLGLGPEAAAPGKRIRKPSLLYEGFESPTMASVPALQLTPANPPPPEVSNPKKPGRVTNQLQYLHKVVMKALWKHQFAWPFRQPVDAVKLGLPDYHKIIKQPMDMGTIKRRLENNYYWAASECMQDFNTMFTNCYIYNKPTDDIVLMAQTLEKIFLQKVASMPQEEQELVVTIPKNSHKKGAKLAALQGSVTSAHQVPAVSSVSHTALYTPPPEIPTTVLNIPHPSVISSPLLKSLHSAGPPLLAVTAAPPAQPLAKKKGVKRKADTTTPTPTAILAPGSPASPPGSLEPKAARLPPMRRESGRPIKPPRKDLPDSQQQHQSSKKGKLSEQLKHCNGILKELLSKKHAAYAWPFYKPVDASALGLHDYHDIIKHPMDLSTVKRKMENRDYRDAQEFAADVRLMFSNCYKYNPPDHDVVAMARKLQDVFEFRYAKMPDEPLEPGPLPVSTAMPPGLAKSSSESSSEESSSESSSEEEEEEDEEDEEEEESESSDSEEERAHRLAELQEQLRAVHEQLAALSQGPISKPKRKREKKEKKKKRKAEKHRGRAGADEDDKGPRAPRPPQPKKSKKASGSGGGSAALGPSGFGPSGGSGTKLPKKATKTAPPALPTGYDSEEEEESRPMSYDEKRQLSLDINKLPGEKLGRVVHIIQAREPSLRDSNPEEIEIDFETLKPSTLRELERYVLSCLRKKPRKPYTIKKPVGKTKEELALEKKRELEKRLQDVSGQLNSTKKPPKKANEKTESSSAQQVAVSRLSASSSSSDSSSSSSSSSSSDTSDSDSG

Consider `COc1ccc(Cl)cc1S(=O)(=O)Nc1ccc2[nH]c(=O)c3ccccc3c2c1`, for which the Activity is 60.84% in the data set with A549 [1]; over 30% on Peregrin (Homo sapiens); over 70% in data set [7]; over 70% in [9]; 76.42% with A549 [10]; 47.8% in the data set on A549 [12]. The Activity entry with A549 [13] is “Dose-dependent effect”; in the data set on A549 [16], “Dose-dependent effect”; in the data set on A549 [17], 0.02%. The viability at 3 µM in the data set with A549 [2] was determined as 24.6%. Also, the MRT last in data set [3] came out at 7.52 h. Besides, the AUC(0-t) stood at 383 ng·h/mL in data set [4] and 566 ng·h/mL in [6]. Moreover, the IC50 in the data set with A549 [5] is 0.75 µM; in the data set on HepG2, 4.83 µM. This compound also came in with a Cmax in data set [8] of 52.4 ng/mL. For the same compound, the bioavailability in [11] is 36.6%. Moreover, the Vd in data set [14] was 76.7 L/kg. For the same compound, in the data set with A549 [15], the viability at 0.3 µM was 69.6%.
